Test results published in ChEMBL document CHEMBL1156952, “Synthesis and biological evaluations of novel bendazac lysine analogues as potent anticataract agents” (Bioorg Med Chem Lett, 2010).
Converted amounts (≈) assume the structure as drawn.

Assays:
[1] = Aqueous solubility of the compound; assay type: physicochemical; details: water (aqueous)
[2] = Anticataract activity against FeCl3/H2O2-induced cataract in rabbit lens assessed as absence of opacificaion at 0.5 mM treated 1 hr before FeCl3/H2O2 challenge measured after 24 hrs; assay type: functional, Oryctolagus cuniculus, Lens of camera-type eye
[3] = Anticataract activity against FeCl3/H2O2-induced cataract in rabbit lens assessed as slight degree of opacificaion at 0.5 mM treated 1 hr before FeCl3/H2O2 challenge measured after 24 hrs; assay type: functional, Oryctolagus cuniculus, Lens of camera-type eye
[4] = Anticataract activity against FeCl3/H2O2-induced cataract in rabbit lens assessed as middle degree of opacificaion at 0.5 mM treated 1 hr before FeCl3/H2O2 challenge measured after 24 hrs; assay type: functional, Oryctolagus cuniculus, Lens of camera-type eye
[5] = Anticataract activity against FeCl3/H2O2-induced cataract in rabbit lens assessed as extensive mature nuclear opacity at 0.5 mM treated 1 hr before FeCl3/H2O2 challenge measured after 24 hrs; assay type: functional, Oryctolagus cuniculus, Lens of camera-type eye
[6] = Anticataract activity against FeCl3/H2O2-induced cataract in rat lens assessed as absence of opacificaion at 0.5 mM treated 1 hr before FeCl3/H2O2 challenge measured after 24 hrs; assay type: functional, Lens of camera-type eye
Method in brief: (§1)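 Isolated rat lenses were cultured in DMEM and challenged with FeCl3 (0.02%) plus H2O2 (0.5%). Compounds were added at 0.5 mM to the medium of transparent lenses, with a challenged, untreated control. Lenses were scored as the percentage at each opacification grade (−, +, ++, +++).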

[7] = Anticataract activity against FeCl3/H2O2-induced cataract in rat lens assessed as slight degree of opacificaion at 0.5 mM treated 1 hr before FeCl3/H2O2 challenge measured after 24 hrs; assay type: functional, Lens of camera-type eye; method in brief: as §1
[8] = Anticataract activity against FeCl3/H2O2-induced cataract in rat lens assessed as middle degree of opacificaion at 0.5 mM treated 1 hr before FeCl3/H2O2 challenge measured after 24 hrs; assay type: functional, Lens of camera-type eye; method in brief: as §1
[9] = Anticataract activity against FeCl3/H2O2-induced cataract in rat lens assessed as extensive mature nuclear opacity at 0.5 mM treated 1 hr before FeCl3/H2O2 challenge measured after 24 hrs; assay type: functional, Lens of camera-type eye; method in brief: as §1
Oryctolagus cuniculus [10] = species: Oryctolagus cuniculus; assay: Induction of water-solvent protein level in rabbit lens homogenates at 5 mM (Rvb= 7.40 +/-0.73 mg/mL); assay type: functional, tissue-based; details: Lens of camera-type eye
Method in brief: (§2)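 Rabbit lenses were cultured in DMEM under FeCl3 (0.02%) plus H2O2 (2%) challenge, with compound at 5, 10 or 15 mM in the medium. Each group's lenses were then homogenized. Water-soluble protein, total antioxidant capacity and malondialdehyde were each measured in the homogenate with a reagent kit.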

Oryctolagus cuniculus [11] = species: Oryctolagus cuniculus; assay: Induction of total-antioxidant capacity level in rabbit lens homogenates at 5 mM (Rvb= 0.04 u/mg); assay type: functional, tissue-based; details: Lens of camera-type eye; method in brief: as §2
Oryctolagus cuniculus [12] = species: Oryctolagus cuniculus; assay: Reduction of malondialdehyde level in rabbit lens homogenates at 5 mM (Rvb= 0.46 +/-0.27 nmol/mg); assay type: functional, tissue-based; details: Lens of camera-type eye; method in brief: as §2
Oryctolagus cuniculus [13] = species: Oryctolagus cuniculus; assay: Anticataract activity against FeCl3/H2O2-induced cataract in rabbit lens treated 1 hr before FeCl3/H2O2 challenge measured after 24 hrs; assay type: functional, tissue-based; details: Lens of camera-type eye
Oryctolagus cuniculus [14] = species: Oryctolagus cuniculus; assay: Induction of total-antioxidant capacity level in rabbit lens homogenates at 10 mM (Rvb= 0.04 u/mg); assay type: functional, tissue-based; details: Lens of camera-type eye; method in brief: as §2
Oryctolagus cuniculus [15] = species: Oryctolagus cuniculus; assay: Induction of total-antioxidant capacity level in rabbit lens homogenates at 15 mM (Rvb= 0.04 u/mg); assay type: functional, tissue-based; details: Lens of camera-type eye; method in brief: as §2
Oryctolagus cuniculus [16] = species: Oryctolagus cuniculus; assay: Reduction of malondialdehyde level in rabbit lens homogenates at 10 mM (Rvb= 0.46 +/-0.27 nmol/mg); assay type: functional, tissue-based; details: Lens of camera-type eye; method in brief: as §2
Oryctolagus cuniculus [17] = species: Oryctolagus cuniculus; assay: Reduction of malondialdehyde level in rabbit lens homogenates at 15 mM (Rvb= 0.46 +/-0.27 nmol/mg); assay type: functional, tissue-based; details: Lens of camera-type eye; method in brief: as §2
[18] = Anticataract activity against FeCl3/H2O2-induced cataract in rabbit lens assessed as absence of opacificaion at 10 mM treated 1 hr before FeCl3/H2O2 challenge measured after 24 hrs; assay type: functional, Oryctolagus cuniculus, Lens of camera-type eye
[19] = Anticataract activity against FeCl3/H2O2-induced cataract in rabbit lens assessed as slight degree of opacificaion at 10 mM treated 1 hr before FeCl3/H2O2 challenge measured after 24 hrs; assay type: functional, Oryctolagus cuniculus, Lens of camera-type eye
[20] = Anticataract activity against FeCl3/H2O2-induced cataract in rabbit lens assessed as middle degree of opacificaion at 10 mM treated 1 hr before FeCl3/H2O2 challenge measured after 24 hrs; assay type: functional, Oryctolagus cuniculus, Lens of camera-type eye
[21] = Anticataract activity against FeCl3/H2O2-induced cataract in rabbit lens assessed as extensive mature nuclear opacity at 10 mM treated 1 hr before FeCl3/H2O2 challenge measured after 24 hrs; assay type: functional, Oryctolagus cuniculus, Lens of camera-type eye
[22] = Anticataract activity against FeCl3/H2O2-induced cataract in rabbit lens assessed as absence of opacificaion at 5 mM treated 1 hr before FeCl3/H2O2 challenge measured after 24 hrs; assay type: functional, Oryctolagus cuniculus, Lens of camera-type eye
[23] = Anticataract activity against FeCl3/H2O2-induced cataract in rabbit lens assessed as slight degree of opacificaion at 5 mM treated 1 hr before FeCl3/H2O2 challenge measured after 24 hrs; assay type: functional, Oryctolagus cuniculus, Lens of camera-type eye
[24] = Anticataract activity against FeCl3/H2O2-induced cataract in rabbit lens assessed as middle degree of opacificaion at 5 mM treated 1 hr before FeCl3/H2O2 challenge measured after 24 hrs; assay type: functional, Oryctolagus cuniculus, Lens of camera-type eye
[25] = Anticataract activity against FeCl3/H2O2-induced cataract in rabbit lens assessed as extensive mature nuclear opacity at 5 mM treated 1 hr before FeCl3/H2O2 challenge measured after 24 hrs; assay type: functional, Oryctolagus cuniculus, Lens of camera-type eye
[26] = Anticataract activity against FeCl3/H2O2-induced cataract in rabbit lens assessed as absence of opacificaion at 15 mM treated 1 hr before FeCl3/H2O2 challenge measured after 24 hrs; assay type: functional, Oryctolagus cuniculus, Lens of camera-type eye
[27] = Anticataract activity against FeCl3/H2O2-induced cataract in rabbit lens assessed as slight degree of opacificaion at 15 mM treated 1 hr before FeCl3/H2O2 challenge measured after 24 hrs; assay type: functional, Oryctolagus cuniculus, Lens of camera-type eye
[28] = Anticataract activity against FeCl3/H2O2-induced cataract in rabbit lens assessed as middle degree of opacificaion at 15 mM treated 1 hr before FeCl3/H2O2 challenge measured after 24 hrs; assay type: functional, Oryctolagus cuniculus, Lens of camera-type eye
[29] = Anticataract activity against FeCl3/H2O2-induced cataract in rabbit lens assessed as extensive mature nuclear opacity at 15 mM treated 1 hr before FeCl3/H2O2 challenge measured after 24 hrs; assay type: functional, Oryctolagus cuniculus, Lens of camera-type eye

NCCCC[C@H](N)C(=O)O.O=C(O)C(Oc1nn(Cc2ccccc2)c2ccccc12)C(=O)O
solubility [1]: 123 mg/mL
Activity [2]: 0%
Activity [3]: 30%
Activity [4]: 35%
Activity [5]: 35%
Activity [6]: 0%
Activity [7]: 15%
Activity [8]: 70%
Activity [9]: 15%

O=C(O)C(Oc1nn(Cc2cccc(F)c2)c2ccccc12)C(=O)O
solubility [1]: 2 mg/mL (≈ 5.81 mM)

O=C(O)C(Oc1nn(Cc2ccc(Cl)cc2)c2ccccc12)C(=O)O
solubility [1]: < 1 mg/mL

O=C([O-])C(Oc1nn(Cc2ccc(Cl)cc2)c2ccccc12)C(=O)[O-].[K+].[K+]
solubility [1]: < 1 mg/mL

O=C([O-])C(Oc1nn(Cc2cccc(F)c2)c2ccccc12)C(=O)[O-].[Na+].[Na+]
solubility [1]: 3.2 mg/mL
Activity [2]: 0%
Activity [3]: 80%
Activity [4]: 20%
Activity [5]: 0%
Activity [6]: 0%
Activity [7]: 60%
Activity [8]: 35%
Activity [9]: 5%

O=C(O)C(Oc1nn(Cc2ccccc2)c2ccccc12)C(=O)O
solubility [1]: < 1 mg/mL

O=C(O)C(Oc1nn(Cc2cccc(Cl)c2)c2ccccc12)C(=O)O
solubility [1]: < 1 mg/mL

O=C([O-])C(Oc1nn(Cc2ccccc2)c2ccccc12)C(=O)[O-].[K+].[K+]
solubility [1]: 2.2 mg/mL
Activity [2]: 0%
Activity [3]: 30%
Activity [4]: 40%
Activity [5]: 30%
Activity [6]: 0%
Activity [7]: 0%
Activity [8]: 50%
Activity [9]: 50%

O=C(O)COc1nn(Cc2ccccc2)c2ccccc12
WSP level (Oryctolagus cuniculus [10]): 9.34 mg/mL
T-AOC level (Oryctolagus cuniculus [11]): 0.17 U/mg
MDA level (Oryctolagus cuniculus [12]): 0.22 nmol/mg

NCCCC[C@H](N)C(=O)O.O=C(O)C(Oc1nn(Cc2cccc(Cl)c2)c2ccccc12)C(=O)O
solubility [1]: 195 mg/mL
Activity [2]: 0%
Activity [3]: 0%
Activity [4]: 35%
Activity [5]: 65%
Activity [6]: 0%
Activity [7]: 55%
Activity [8]: 30%
Activity [9]: 15%

O=C([O-])C(Oc1nn(Cc2cccc(Cl)c2)c2ccccc12)C(=O)[O-].[Na+].[Na+]
solubility [1]: 1.2 mg/mL

N[C@@H](Cc1c[nH]cn1)C(=O)O.O=C(O)C(Oc1nn(Cc2ccc(Cl)cc2)c2ccccc12)C(=O)O
solubility [1]: 51 mg/mL

N[C@@H](Cc1c[nH]cn1)C(=O)O.O=C(O)C(Oc1nn(Cc2ccccc2)c2ccccc12)C(=O)O [listing 1 of 2 here]
Activity (Oryctolagus cuniculus [13]): Dose-dependent effect
WSP level (Oryctolagus cuniculus [10]): 13 mg/mL
T-AOC level (Oryctolagus cuniculus [11]): 0.21 U/mg
T-AOC level (Oryctolagus cuniculus [14]): 0.64 U/mg
T-AOC level (Oryctolagus cuniculus [15]): 0.34 U/mg
MDA level (Oryctolagus cuniculus [12]): 0.04 nmol/mg
MDA level (Oryctolagus cuniculus [16]): 0.03 nmol/mg
MDA level (Oryctolagus cuniculus [17]): 0.08 nmol/mg

NCCCC[C@H](N)C(=O)O.O=C(O)C(Oc1nn(Cc2ccc(Cl)cc2)c2ccccc12)C(=O)O
solubility [1]: 312 mg/mL

O=C(O)COc1nn(Cc2ccccc2)c2ccccc12 [BENDAZAC]
solubility [1]: < 1 mg/mL

Cc1ccc(Cn2nc(OC(C(=O)[O-])C(=O)[O-])c3ccccc32)cc1.[Na+].[Na+]
solubility [1]: < 1 mg/mL

NCCCC[C@H](N)C(=O)O.O=C(O)COc1nn(Cc2ccccc2)c2ccccc12 [BENDAZAC LYSINE]
solubility [1]: 93.8 mg/mL
Activity [2]: 0%
Activity [3]: 75%
Activity [4]: 25%
Activity [5]: 0%
Activity [6]: 0%
Activity [7]: 55%
Activity [8]: 40%
Activity [9]: 5%
Activity [18]: 20%
Activity [19]: 65%
Activity [20]: 15%
Activity [21]: 0%

N[C@@H](Cc1c[nH]cn1)C(=O)O.O=C(O)C(Oc1nn(Cc2cccc(Cl)c2)c2ccccc12)C(=O)O
solubility [1]: 115 mg/mL

O=C([O-])C(Oc1nn(Cc2ccccc2)c2ccccc12)C(=O)[O-].[Na+].[Na+]
solubility [1]: 3 mg/mL
Activity [2]: 0%
Activity [3]: 60%
Activity [4]: 40%
Activity [5]: 0%
Activity [6]: 0%
Activity [7]: 80%
Activity [8]: 20%
Activity [9]: 0%

Cc1ccc(Cn2nc(OC(C(=O)[O-])C(=O)[O-])c3ccccc32)cc1.[K+].[K+]
solubility [1]: < 1 mg/mL

NCCCC[C@H](N)C(=O)O.O=C(O)C(Oc1nn(Cc2cccc(F)c2)c2ccccc12)C(=O)O
solubility [1]: 134 mg/mL
Activity [6]: 0%
Activity [7]: 55%
Activity [8]: 45%
Activity [9]: 0%

N[C@@H](Cc1c[nH]cn1)C(=O)O.O=C(O)C(Oc1nn(Cc2cccc(F)c2)c2ccccc12)C(=O)O
solubility [1]: 56.6 mg/mL

Cc1ccc(Cn2nc(OC(C(=O)O)C(=O)O)c3ccccc32)cc1
solubility [1]: < 1 mg/mL

Cc1ccc(Cn2nc(OC(C(=O)O)C(=O)O)c3ccccc32)cc1.N[C@@H](Cc1c[nH]cn1)C(=O)O
solubility [1]: 71 mg/mL

O=C([O-])C(Oc1nn(Cc2ccc(Cl)cc2)c2ccccc12)C(=O)[O-].[Na+].[Na+]
solubility [1]: < 1 mg/mL

O=C([O-])C(Oc1nn(Cc2cccc(F)c2)c2ccccc12)C(=O)[O-].[K+].[K+]
solubility [1]: 2.4 mg/mL

N[C@@H](Cc1c[nH]cn1)C(=O)O.O=C(O)C(Oc1nn(Cc2ccccc2)c2ccccc12)C(=O)O [listing 2 of 2 here]
solubility [1]: 180 mg/mL
Activity [2]: 0%
Activity [3]: 65%
Activity [4]: 35%
Activity [5]: 0%
Activity [6]: 0%
Activity [7]: 85%
Activity [8]: 15%
Activity [9]: 0%
Activity [18]: 90%
Activity [19]: 10%
Activity [20]: 0%
Activity [21]: 0%
Activity [22]: 30%
Activity [23]: 70%
Activity [24]: 0%
Activity [25]: 0%
Activity [26]: 100%
Activity [27]: 0%
Activity [28]: 0%
Activity [29]: 0%

Cc1ccc(Cn2nc(OC(C(=O)O)C(=O)O)c3ccccc32)cc1.NCCCC[C@H](N)C(=O)O
solubility [1]: 57.4 mg/mL

O=C([O-])C(Oc1nn(Cc2cccc(Cl)c2)c2ccccc12)C(=O)[O-].[K+].[K+]
solubility [1]: < 1 mg/mL
